Measurements gathered from unrelated publications.
Compare with care: the assays were run in different laboratories.
Target: Serine/threonine-protein kinase D2 (PRKD2, Homo sapiens, UniProt Q9BZL6)
One construct used (Q9BZL6 1-878): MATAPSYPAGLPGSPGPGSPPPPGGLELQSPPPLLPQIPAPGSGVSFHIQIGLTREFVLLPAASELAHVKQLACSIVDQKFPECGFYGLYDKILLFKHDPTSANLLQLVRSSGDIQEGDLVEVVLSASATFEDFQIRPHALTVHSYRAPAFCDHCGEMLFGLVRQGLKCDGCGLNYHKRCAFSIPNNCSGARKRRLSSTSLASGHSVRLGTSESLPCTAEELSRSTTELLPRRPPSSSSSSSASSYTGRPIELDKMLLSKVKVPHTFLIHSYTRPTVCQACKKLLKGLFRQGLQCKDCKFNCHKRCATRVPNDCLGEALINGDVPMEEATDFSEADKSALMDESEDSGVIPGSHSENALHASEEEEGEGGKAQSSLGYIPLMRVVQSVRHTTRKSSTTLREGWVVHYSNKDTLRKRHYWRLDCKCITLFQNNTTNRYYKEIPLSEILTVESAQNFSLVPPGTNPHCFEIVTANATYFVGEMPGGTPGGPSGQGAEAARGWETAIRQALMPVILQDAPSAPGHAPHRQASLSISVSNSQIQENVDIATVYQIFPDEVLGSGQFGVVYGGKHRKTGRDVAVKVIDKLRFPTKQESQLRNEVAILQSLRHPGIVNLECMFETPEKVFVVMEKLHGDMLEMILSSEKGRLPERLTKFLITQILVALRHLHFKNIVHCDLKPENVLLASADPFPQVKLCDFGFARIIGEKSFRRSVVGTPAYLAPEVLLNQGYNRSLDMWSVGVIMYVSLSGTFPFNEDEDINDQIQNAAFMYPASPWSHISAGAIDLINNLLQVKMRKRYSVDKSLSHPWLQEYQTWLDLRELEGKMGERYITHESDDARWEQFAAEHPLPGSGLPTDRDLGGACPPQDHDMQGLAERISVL

`C=CC(=O)N1CCC([C@@H]2CCNc3c(C(N)=O)c(-c4ccc(Oc5ccccc5)cc4)nn32)CC1` has an inhibition of 3% (enzyme activity; inhibitor; 1 µM).
With `C1=C/COCc2cc(ccc2OCCN2CCCC2)Nc2nccc(n2)-c2cccc(c2)COC/1` the remaining binding was 100% (binding; 0.1 µM).
The inhibition of `CO[C@@H]1[C@H](N(C)C(=O)c2ccccc2)C[C@H]2O[C@]1(C)n1c3ccccc3c3c4c(c5c6ccccc6n2c5c31)C(=O)NC4` is reported as 18% (enzyme activity; inhibitor; 1 µM).
The inhibition of `Cc1cc(O)c(-c2ccc([C@@H](C)CN(C)C)cc2)c2c1[nH]c(=O)c1sccc12` is reported as -4.52% (enzyme activity; inhibitor; 0.1 µM).
`C#Cc1cc(-c2cc(Nc3nc(N[C@@H](C)c4ccc(F)cn4)ncc3Cl)n[nH]2)ccc1C=O` has an inhibition of 5.36% (enzyme activity; inhibitor; 0.2 µM).
With `C[C@H]1CC[C@H](n2c3cnccc3c3cnc(Nc4ccc5c(n4)CCN(C(=O)CO)C5)nc32)CC1` the remaining signal was 100% (cell-free assay; 1 µM).
With `COc1ccc2oc(-c3ccc4nc(N)oc4c3)c/c(=N\c3ccccc3NC(=O)CCN)c2c1` the remaining binding was 94% (binding; 1 µM).
The remaining binding of `CCCCC(=O)Nc1ccc(-c2ccc3ncn(CCC)c(=O)c3c2)cn1` is reported as 88% (binding; competition with immobilised ligand; 0.5 µM).
For `Cc1ccc(NC(=O)c2ccnc(C(F)(F)F)c2)cc1-c1cc(OCCO)nc(N2CCOCC2)c1`, the remaining binding was 88% (binding; 1 µM).
